Six compounds from ChEMBL document CHEMBL1141789, “Minutosides A and B, antifungal sulfated steroid xylosides from the patagonian starfish Anasterias minuta” (2005) can be followed below.

SMILES strings stand for the structures. The source made the active and inactive calls. The rule behind the calls is not given here.

For assay [1], the system named is Cladosporium cucumerinum. The assay is described as follows: Antifungal activity against Cladosporium cucumerinum at 10 to 60 ug/spot after 2 to 3 days. The format is functional. The method in brief: (§1)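 TLC bioautography: geometric dilutions made from freshly prepared stocks (1-10 mg mL^-1) in a suitable solvent, 10 µL spotted per TLC plate. Plates then sprayed with C. cucumerinum (DSM 62122) or A. flavus (BAFC 589) suspended in nutritive medium, incubated 2-3 days in a moist glass box. Read-out: diameter (mm) of clear inhibition zones against dark gray background; benomyl reference.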

In assay [2] the test system is Aspergillus flavus. Kind of assay: Antifungal activity against Aspergillus flavus at 20 to 60 ug/spot after 2 to 3 days. Type of assay: functional. The method in brief: as §1
Assay [3] relates to Aspergillus flavus. The assay is described as follows: Antifungal activity against Aspergillus flavus at 5 to 10 ug/spot after 2 to 3 days. Type of assay: functional. A digest of the protocol: as §1
Assay [4] relates to Cladosporium cucumerinum. The assay is described as follows: Antifungal activity against Cladosporium cucumerinum at 10 ug/spot after 2 to 3 days. Type of assay: functional, organism-based. The method in brief:
as §1

The test system of assay [5] is Cladosporium cucumerinum. The assay is described as follows: Antifungal activity against Cladosporium cucumerinum at 20 to 60 ug/spot after 2 to 3 days. Type of assay: functional. A digest of the protocol:
as §1

Assay [6] relates to Aspergillus flavus. Kind of assay: Antifungal activity against Aspergillus flavus at 5 ug/spot after 2 to 3 days. Type of assay: functional. A digest of the protocol:
(§2)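 TLC bioautography. Geometric dilutions were made from freshly prepared stock solutions (1-10 mg mL^-1) in a suitable solvent and spotted onto TLC plates. The read-out was the diameter (mm) of clear inhibition zones against a dark grey background.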

The test system of assay [7] is Cladosporium cucumerinum. Kind of assay: Antifungal activity against Cladosporium cucumerinum at 5 ug/spot after 2 to 3 days. Type of assay: functional. A digest of the protocol: as §2

Take `CC(C)[C@H](CC[C@@H](C)[C@H]1C[C@@H](O)[C@@H]2[C@]1(C)CC[C@@H]1[C@@]3(C)CC[C@H](O)C[C@@H]3[C@@H](O)C[C@]12O)O[C@@H]1OC[C@@H](O)[C@H](O)[C@H]1O`: the outcome in assay [1], in assay [2], in assay [3], in assay [4] and in assay [5] was inactive.
Regarding `CC(C)[C@H](/C=C/[C@@H](C)[C@H]1C[C@@H](O)[C@@H]2[C@]1(C)CC[C@@H]1[C@@]3(C)CC[C@H](O)C[C@@H]3[C@@H](O)C[C@]12O)O[C@@H]1OC[C@@H](O)[C@H](O)[C@H]1O`, the result in assay [1], in assay [2], in assay [3], in assay [4] and in assay [5] was inactive.
As for `CC(C)[C@H](/C=C/[C@@H](C)[C@H]1C[C@@H](O)[C@@H]2[C@]1(C)CC[C@@H]1[C@@]3(C)CC[C@H](OS(=O)(=O)[O-])C[C@@H]3[C@@H](O)C[C@]12O)O[C@@H]1OC[C@@H](O)[C@H](O)[C@H]1O.[Na+]` [MINUTOSIDE A], the “inhibition zone (IZ)” value in assay [1] stood at 7 mm; in assay [2], 5 mm; in assay [3] it was 5 mm.
As to `CC(C)[C@H](CC[C@@H](C)[C@H]1C[C@@H](O)[C@@H]2[C@]1(C)CC[C@@H]1[C@@]3(C)CC[C@H](OS(=O)(=O)O)C[C@@H]3[C@@H](O)C[C@]12O)O[C@@H]1OC[C@@H](O)[C@H](O)[C@H]1O` [PYCNOPODIOSIDE B], the “inhibition zone (IZ)” value came out at 7 mm in assay [1], 5 mm in assay [2] and 5 mm in assay [3].
As to `CCCCNC(=O)n1c(NC(=O)OC)nc2ccccc21` [BENOMYL], the “inhibition zone (IZ)” value in assay [6] worked out at 14 mm; in assay [7], 15 mm.
Turning to `C[C@H](/C=C/[C@@H](C)[C@H]1C[C@@H](O)[C@@H]2[C@]1(C)CC[C@@H]1[C@@]3(C)CC[C@H](O[C@@H]4OC[C@@H](O)[C@H](O)[C@H]4O)C[C@@H]3[C@@H](O)C[C@]12O)[C@H](C)C(=O)NCCS(=O)(=O)[O-].[Na+]` [MINUTOSIDE B], the results for the “inhibition zone (IZ)” value in assay [2] and in assay [5] were 5 mm and 3 mm, respectively. In addition, the outcome in assay [3] and in assay [4] was inactive.
